Compound activity (PubChem)
UBC13 polyUb = blocks human UBC13 polyubiquitin chain formation; P61088; 330,000 compounds, 0.47% hits; inhibition, % at 20 µM; TR-FRET; in the data active = inhibition above about 45%, passing the limit was not always enough
Target sequence (P61088 whole entry, looked up): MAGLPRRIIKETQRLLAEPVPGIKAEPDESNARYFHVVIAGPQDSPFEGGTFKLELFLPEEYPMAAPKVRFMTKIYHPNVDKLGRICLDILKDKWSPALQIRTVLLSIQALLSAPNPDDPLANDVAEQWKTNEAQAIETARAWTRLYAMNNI
SENP8 block-1 = inhibitors of human SENP8 protease; AID 602440; inhibition, % at 20 µM; 360,000 compounds, 0.64% hits; Q96LD8; recombinant SENP8, Nedd8 substrate fluorescence; in the data active = inhibition mostly above about 40%, no sharp cut-off; inactive = mostly below about 27%
SENP8 block-2 = inhibitors of human SENP8 protease; inhibition, % at 10 µM; AID 2540; 330,000 compounds, 1.2% hits; Q96LD8; purified SENP8, Z-RLRGG-aminoluciferin cleavage, luminescence; in the data active = inhibition above about 50%
SENP7 inh = inhibitors of human SENP7 protease | inhibition, % at 5 µM | recombinant SENP7, Z-RLRGG-aminoluciferin luminescence, 40 min | 330,000 compounds, 1.5% hits | Q9BQF6;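 active = inhibition above about 50% at the single test dose, limit read from the data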;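 also: plate controls were DMSO with enzyme for no effect and no enzyme buffer wells for full effect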
SENP6 inh = SENP6 protease inhibition. Q9GZR1. Recombinant SENP6 catalytic domain, aminoluciferin luminescence. inhibition, % at 10 µM. 330,000 compounds, 1.8% hits;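 active = inhibition above about 50% at the single tested dose, limit read from the data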;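 also: plate controls were DMSO wells with enzyme for no effect and DMSO wells lacking enzyme for full effect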
Target sequence (Q9GZR1 628-1112 limits assumed): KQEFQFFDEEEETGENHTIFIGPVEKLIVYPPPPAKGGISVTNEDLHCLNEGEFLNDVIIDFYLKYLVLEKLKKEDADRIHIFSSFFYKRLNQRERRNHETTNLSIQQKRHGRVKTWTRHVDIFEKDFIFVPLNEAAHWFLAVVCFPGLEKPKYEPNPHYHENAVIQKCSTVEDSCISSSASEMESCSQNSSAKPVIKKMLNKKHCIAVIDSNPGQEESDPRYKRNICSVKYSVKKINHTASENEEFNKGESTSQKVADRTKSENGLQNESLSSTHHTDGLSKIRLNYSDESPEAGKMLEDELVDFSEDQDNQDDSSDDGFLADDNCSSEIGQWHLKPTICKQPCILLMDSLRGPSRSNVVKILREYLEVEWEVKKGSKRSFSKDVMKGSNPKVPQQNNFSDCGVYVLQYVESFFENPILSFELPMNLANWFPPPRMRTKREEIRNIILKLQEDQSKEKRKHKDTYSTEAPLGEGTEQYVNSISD
Apaf1 inhib = human Apaf-1 inhibition; O14727; reconstituted apoptosome caspase-3 activity, DEVD-Rh110 fluorescence; inhibition, % at 20 µM; 330,000 compounds, 0.71% hits; AID 489030; active = inhibition of at least 40% at 20 µM;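 also: plate controls were DMSO wells for no effect and DEVD-CHO caspase inhibitor wells for full effect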
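Material: cell-free apoptosome with Apaf-1, procaspase-3 and caspase-9; Buffer or medium: Hepes pH 7.5 with detergent and BSA; Reagent: cytochrome c trigger plus (Z-DEVD)2-Rh110 caspase-3 substrate; Times: compound with Apaf-1, dATP, procaspase-3 30 min, then 50 min reaction, room temperature; Technique: Rh110 fluorescence intensity.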
SENP8 conf = confirmation of human SENP8 protease inhibitors; Recombinant SENP8, Z-RLRGG-aminoluciferin luminescence, 60 min; 6,200 compounds, 40% hits; inhibition, % at 12.5 µM; shares compounds with SENP7 inh;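 active = mean inhibition across replicates above about 50%, limit read from the data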
SENP6 conf = human SENP6 inhibition, confirmed | shares compounds with SENP7 inh | recombinant SENP6, Z-RLRGG-aminoluciferin luminescence | inhibition, % at 12.5 µM | 6,200 compounds, 58% hits | AID 488915
SENP7 conf = human SENP7 inhibition, confirmed; shares compounds with SENP7 inh; recombinant SENP7, Z-RLRGG-aminoluciferin luminescence, 40 min; inhibition, % at 12.5 µM; 6,200 compounds, 69% hits; AID 488917
Casp3 SENP sel = caspase-3 inhibition (SENP selectivity assay) | shares compounds with SENP7 inh | purified caspase-3, Z-DEVD-aminoluciferin luminescence, 60 min | inhibition, % at 12.5 µM | 6,200 compounds, 60% hits | AID 488918;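 active = mean inhibition above about 50%, limit read from the data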;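 also: plate controls were enzyme with DMSO for no effect and wells without caspase-3 for full effect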
Luc interf = interferes with luciferase luminescence in SENP counter-screen. AID 488919. Pre-incubated SENP8/Z-RLRGG-aminoluciferin, luciferase luminescence interference. 6,200 compounds, 39% hits. inhibition, % at 12.5 µM. shares compounds with SENP7 inh;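 active = mean inhibition above about 50% when retested at one dose, limit read from the data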;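 also: plate controls were DMSO wells with completed reaction for no effect and substrate without enzyme for full effect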
The depositor's hits bear a star; ? = inconclusive; nt = no result given. Rows were chosen to be rich in hits. Some 3% of all compounds tested hit in one or more screens of this group.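 The calls were made as follows, unless noted: active = mean inhibition above about 50% in the one-dose retest (limit read from the data); inactive = the rest.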

SMILES | UBC13 polyUb | SENP8 block-1 | SENP8 block-2 | SENP7 inh | SENP6 inh | Apaf1 inhib | SENP8 conf | SENP6 conf | SENP7 conf | Casp3 SENP sel | Luc interf
Cc1[nH]n(-c2ccc([N+](=O)[O-])cc2)c(=O)c1C=NCCN1CCN(C(=O)c2ccccc2)CC1 | -11 | 28 | 70* | 90* | 88* | 3 | 27 | 44 | 31 | 67* | 59*
O=C(NCCc1ccccc1)c1ccc(=O)oc1 | -22 | 16 | 4 | -6 | -10 | 4 | nt | nt | nt | nt | nt
COc1ccc(C(C(=O)NC2CCCC2)N(C(=O)CNC(=O)c2ccco2)c2cccnc2)cc1 (centres undefined) | 9 | 15 | 2 | 0 | -4 | 0 | nt | nt | nt | nt | nt
Cc1ccc(N2C(=O)CCC2=O)c(C)c1 | 0 | 5 | 1 | -1 | -1 | -17 | nt | nt | nt | nt | nt
O=C(NCCc1ccccc1)c1ccc2c(c1)OCCO2 | -1 | 6 | 46 | 80* | 72* | 5 | 73* | 70* | 89* | 87* | 75*
O=[N+]([O-])c1ccc(N/N=C/c2cccc(O)c2)cc1 | -53 | -64 | 77* | 53* | 82* | 5 | 90* | 89* | 94* | 37 | 86*
Cc1cc2cc(CNC(=O)C3CCCC3)ccc2n1C | ? | -39 | -12 | 10 | -12 | 15 | nt | nt | nt | nt | nt
CCCNC(=O)c1ccc(-c2nc3ccccc3s2)s1 | 33 | -420 | 84* | 87* | 89* | 11 | 8 | 86* | 99* | 55* | 25
CCOc1ccc(OCC(=O)Nc2ccc(OC)cc2[N+](=O)[O-])cc1 | 7 | 9 | -3 | -6 | -17 | -12 | nt | nt | nt | nt | nt
COc1nc(-c2ccccc2)ccc1-c1noc(-c2ccccc2F)n1 | 26 | -217 | -3 | 26 | 1 | 3 | nt | nt | nt | nt | nt
CC(=O)Nc1ccc(S(=O)(=O)NCCC(=O)OCC(=O)c2cccc(Br)c2)cc1 | 2 | 13 | -3 | 5 | -1 | 4 | nt | nt | nt | nt | nt
CS(=O)(=O)c1ccc2nc(NC(=O)c3cccs3)sc2c1 | 3 | -354 | 84* | 89* | 91* | -2 | -30 | 79* | 95* | 88* | 60*
C[C@H](CO)N1C[C@H](C)[C@@H](CN(C)Cc2ccccc2)Oc2c(NC(=O)Cc3ccccc3)cccc2C1=O | 19 | 14 | 6 | -4 | -18 | 22 | nt | nt | nt | nt | nt
COc1ccc(C(=O)O/N=C(/C)c2cccs2)cc1 | -3 | 22 | 97* | 99* | 98* | 3 | 12 | 101* | 104* | 99* | 99*
COc1cccc(-c2cc(C(F)(F)F)c(C#N)c(=O)[nH]2)c1 | 7 | -443 | 85* | 35 | 85* | 0 | -14 | 70* | 85* | 70* | 77*
O=C(N[C@@H]1CCC(=O)N(CC[C@H](Sc2ccccc2)c2ccccc2)CC1)OCc1ccccc1 | 4 | 1 | -10 | -6 | -16 | 24 | nt | nt | nt | nt | nt
Cc1cc(C)c2nc(-n3nc(C)cc3N)cc(C)c2c1 | 5 | 4 | -4 | -2 | 11 | 7 | nt | nt | nt | nt | nt
CCOc1ccccc1N(CC(=O)NC1CCCCC1)C(=O)CCC(=O)Nc1cc(C)ccn1 | 3 | 1 | 5 | 9 | -9 | 14 | nt | nt | nt | nt | nt
Cc1ccccc1NCC(=O)N=Nc1c(O)[nH]c2ccc([N+](=O)[O-])cc12 | -19 | 24 | 3 | -2 | 3 | -16 | nt | nt | nt | nt | nt
CCNc1nc(NC(C)C)nc(N(C#N)C(C)C(=O)N(CC)CC)n1 (centres undefined) | 4 | 34 | -2 | -5 | 3 | -22 | nt | nt | nt | nt | nt
O=C(CCn1c(=O)oc2ccccc21)NCCN1CCc2ccccc2C1 | -3 | 11 | 0 | 12 | -8 | 9 | nt | nt | nt | nt | nt
COc1cc([N+](=O)[O-])ccc1N/C=C/C(=O)c1cccs1 | -37 | -34 | 53* | 97* | 87* | -7 | 33 | 55* | 48 | 48 | 24
O=C(Nc1cc(C(F)(F)F)ccc1Cl)C(Sc1nnc(-c2cccs2)o1)c1ccccc1 (centres undefined) | -5 | 18 | 76* | 24 | 81* | 8 | 44 | 40 | 38 | 13 | 27
CN(C)c1ccc(CNCCC(Cc2ccccc2)c2ccco2)cc1 (centres undefined) | 6 | 14 | 4 | 4 | -7 | -10 | nt | nt | nt | nt | nt
COc1ccc(C(CNC(=O)c2ccc(C)o2)N2CCOCC2)cc1 (centres undefined) | -7 | -12 | 2 | 1 | 5 | 4 | nt | nt | nt | nt | nt
SMILES | UBC13 polyUb | SENP8 block-1 | SENP8 block-2 | SENP7 inh | SENP6 inh | Apaf1 inhib | SENP8 conf | SENP6 conf | SENP7 conf | Casp3 SENP sel | Luc interf
Cc1ccc(/C=C/C(=O)c2c(C)nc3ccccn23)cc1 | -1 | 7 | -18 | 103* | 16 | 15 | 32 | 19 | 33 | 5 | 22
CC1CC(C)CN(c2ccc(C(=O)NCc3ccc4c(c3)OCO4)cc2[N+](=O)[O-])C1 (centres undefined) | -20 | 13 | -4 | 0 | -2 | 0 | nt | nt | nt | nt | nt
N#Cc1ccsc1NC(=O)COC(=O)c1cc(Br)ccc1O | 22 | -70 | 89* | 85* | 95* | -17 | 75* | 82* | 87* | 70* | 23
O=C(OCc1ccccc1)c1ccc2c(c1)-c1ccccc1C2=O | 10 | 35 | -5 | 14 | 21 | 2 | nt | nt | nt | nt | nt
COc1ccc(C(=O)N/C(=C\c2cn(C)c3ccccc23)C(=O)N2CCOCC2)cc1 | -13 | -2 | 4 | -1 | -7 | 5 | nt | nt | nt | nt | nt
Cn1cnc(S(=O)(=O)Nc2ccccc2N2CCOCC2)c1 | -7 | 7 | -5 | -8 | -11 | -3 | nt | nt | nt | nt | nt
N#Cc1c(Nc2ccc(Cl)cc2)s[nH]c1=O | -8 | -23 | 47 | 25 | 59* | -6 | 56* | 49 | 85* | 69* | 39
Cc1ccnc(NC(=O)c2ccc3c(c2)NC(=O)C(C)S3)c1 (centres undefined) | -1 | 5 | 41 | 25 | 55* | -2 | 20 | 36 | 27 | 36 | 34
CC(=O)n1cc([C@@H]2C=C(C(=O)NCc3ccccc3)O[C@H](OCc3ccc(CO)cc3)C2)c2ccccc21 | -10 | -47 | -7 | -2 | -3 | 21 | nt | nt | nt | nt | nt
Cc1cc(C(=O)N/N=C/c2ccc3c(c2)OCO3)c(C)o1 | -14 | -15 | 70* | 77* | 74* | 3 | 86* | 84* | 97* | 93* | 58*
COc1ccc(-c2cn(Cc3ccc(C(=O)c4ccccc4)cc3)nn2)cc1 | 13 | nt | 77* | 64* | 79* | 16 | 14 | 63* | 17 | 64* | -4
CCOC(=O)C(C)/C(C)=N/NC(=O)CCC(=O)Nc1cc(C)ccc1C (centres undefined) | -9 | 9 | 9 | -1 | -16 | -3 | nt | nt | nt | nt | nt
O=[N+]([O-])c1cccc(-c2noc(-c3ccco3)n2)c1 | 2 | 16 | 45 | 54* | 68* | 0 | 9 | 8 | 29 | 25 | 9
